# Activity calls are given as the source filed them. The calls are words filed in the database; no cut-off is given here.
# How the values were obtained:
# Staphylococcus aureus [1] = assay: Induction of morphological changes in Staphylococcus aureus ATCC 29213 assessed as membrane alteration at 1 times MIC after 60 mins by TEM analysis; format: functional, organism-based
# Escherichia coli [2] = assay: Induction of morphological changes in Escherichia coli O157:H7 CICC 21530 assessed as membrane alteration at 1 times MIC after 60 mins by TEM analysis; format: functional, organism-based
# Staphylococcus aureus [3] = assay: Induction of morphological changes in Staphylococcus aureus ATCC 29213 assessed as intracellular changes at 1 times MIC after 60 mins by TEM analysis; format: functional, organism-based
# Escherichia coli [4] = assay: Induction of morphological changes in Escherichia coli O157:H7 CICC 21530 assessed as intracellular changes at 1 times MIC after 60 mins by TEM analysis; format: functional, organism-based
# Staphylococcus aureus [5] = assay: Induction of morphological changes in Staphylococcus aureus ATCC 29213 assessed as membrane damage at 1 times MIC after 60 mins by TEM analysis; format: functional, organism-based
# Escherichia coli [6] = assay: Induction of morphological changes in Escherichia coli O157:H7 CICC 21530 assessed as membrane damage at 1 times MIC after 60 mins by TEM analysis; format: functional, organism-based
# Staphylococcus aureus [7] = assay: Induction of morphological changes in Staphylococcus aureus ATCC 29213 assessed as outflow of cytoplasm at 1 times MIC after 60 mins by TEM analysis; format: functional, organism-based
# Escherichia coli [8] = assay: Induction of morphological changes in Escherichia coli O157:H7 CICC 21530 assessed as outflow of cytoplasm at 1 times MIC after 60 mins by TEM analysis; format: functional, organism-based
# Cell membrane = assay: Induction of cell membrane disruption in Staphylococcus aureus ATCC 29213 assessed as spread of fluorescent signal across membrane surface at 1 times MIC in presence of FITC-labelled compound after 30 mins by confocal laser-scanning microscope analysis; format: subcellular
# Lipopolysaccharide (LPS) = assay: Displacement of BODIPYTM-TR-cadaverine from Escherichia coli O111:B4 LPS by fluorescence spectroscopic analysis; conditions: dose 0.25-4 µM
# Procedure, shortened: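 LPS-binding dye displacement: LPS (25 µg/mL) and BODIPY-TR-cadaverine (2.5 µg/mL) in tris buffer pH 7.4. An equal volume of peptide solution was added and the rise in fluorescence was recorded at excitation 580 nm and emission 620 nm. Melittin served as positive control. Each test was run independently in triplicate.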
# RAW264.7 [9] = assay: Antiinflammatory activity against mouse RAW264.7 cells assessed as inhibition of LPS-induced nitric oxide production at 32 uM measured after 24 hrs by Griess reagent based ELISA; format: functional, cell-based
# Procedure, shortened: (§1)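 RAW264.7 cells plated at 1-2 × 10^5 cells/mL and stimulated with 500 ng/mL LPS with or without peptide (0.5-64 µM) for 24 h at 37 °C. Controls were untreated cells and LPS alone. TNF-α in the supernatant measured by ELISA. NO measured by Griess reagent (1% sulfanilamide, 0.1% naphthylethylenediamine, 5% phosphoric acid).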
# RAW264.7 [10] = assay: Antiinflammatory activity against mouse RAW264.7 cells assessed as inhibition of LPS-induced TNF-alpha production at 4 uM measured after 24 hrs by […] ELISA; format: functional, cell-based; procedure, shortened: as §1
# HepG2 [11] = assay: Induction of morphological changes in human HepG2 cells assessed as decrease in adhesive monolayer at 32 uM after 24 hrs by inverted microscope analysis; format: functional, cell-based
# HepG2 [12] = assay: Induction of morphological changes in human HepG2 cells assessed as roughness of cell membrane at 32 uM after 24 hrs by SEM analysis; format: functional, cell-based
# HepG2 [13] = assay: Induction of morphological changes in human HepG2 cells assessed as appearance of crimped boundaries at 32 uM after 24 hrs by SEM analysis; format: functional, cell-based
# HepG2 [14] = assay: Induction of morphological changes in human HepG2 cells assessed as appearance of rounded cells at 32 uM after 24 hrs by SEM analysis; format: functional, cell-based
# HepG2 [15] = assay: Induction of morphological changes in human HepG2 cells assessed as cytoskeleton damage at 32 uM after 24 hrs by SEM analysis; format: functional, cell-based
# HepG2 [16] = assay: Induction of apoptosis in human HepG2 cells assessed as nucleus budding at 32 uM incubated for 2 to 4 hrs by DAPI staining based confocal microscopy; format: functional, cell-based; conditions: time 2-4 hrs
# Procedure, shortened: (§2)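 HepG2 cells treated with 32 µM peptide for 2, 4 or 8 h and stained with DAPI. Nuclear morphology imaged by confocal microscopy, with untreated cells as control.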
# HepG2 [17] = assay: Induction of apoptosis in human HepG2 cells assessed as nuclear fragmentation at 32 uM measured after 8 hrs by DAPI staining based confocal microscopy; format: functional, cell-based; procedure, shortened: as §2
# [18] = Drug localization in cell membrane of human HepG2 cells assessed as green fluorescent signal in presence of FITC-labelled peptide at 32 uM measured up to 8 hrs by DAPI staining based confocal microscopy; format: ADME, cell membranes; conditions: hepg2, 8 h
# Procedure, shortened: (§3)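 HepG2 cells incubated with FITC-labelled peptide at 32 µM. Fluorescence distribution imaged by confocal laser-scanning microscopy at intervals (1, 4 and 8 h).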
# [19] = Drug localization in nucleus of human HepG2 cells assessed as fluorescent signal in presence of FITC-labelled peptide at 32 uM incubated for 4 hrs by DAPI staining based confocal microscopy; format: ADME, subcellular; conditions: hepg2, 4 h; procedure, shortened: as §3
# [20] = Drug distribution in human HepG2 cells assessed as fluorescence signal in presence of FITC-labelled peptide at 32 uM measured after 8 hrs by DAPI staining based confocal microscopy; format: ADME, cell-based; conditions: hepg2, 8 h; procedure, shortened: as §3
# HepG2 [21] = assay: Induction of ROS generation in human HepG2 cells assessed as increase in fluorescence intensity up to 32 uM by DCFH-DA staining-based fluorescence analysis; format: functional, cell-based; conditions: dose microM <=32, time 8.0 hrs, TDE = time-dependent effect
substance,measurement,setting,value
H-WGEAFSAGVHRLANGGNG-NH2,Activity,Staphylococcus aureus [1],Active
same,Activity,Escherichia coli [2],Active
same,Activity,Staphylococcus aureus [3],Active
same,Activity,Escherichia coli [4],Active
H-WLRAFRRLVRRLARGLRR-NH2,Activity,Staphylococcus aureus [5],Active
same,Activity,Escherichia coli [6],Active
same,Activity,Staphylococcus aureus [7],Active
same,Activity,Escherichia coli [8],Active
same,Activity,Cell membrane,Active
same,Activity,Lipopolysaccharide (LPS),Active
same,Activity,RAW264.7 [9],Active
same,Activity,RAW264.7 [10],Active
same,Activity,HepG2 [11],Active
same,Activity,HepG2 [12],Active
same,Activity,HepG2 [13],Active
same,Activity,HepG2 [14],Active
same,Activity,HepG2 [15],Active
same,Activity,HepG2 [16],Active
same,Activity,HepG2 [17],Active
same,Drug uptake,[18],Active
same,Drug uptake,[19],Active
same,Drug uptake,[20],Active
same,Activity,HepG2 [21],Tde

# Reference: ChEMBL document CHEMBL4765236, “Insights into the Antimicrobial Activity and Cytotoxicity of Engineered α-Helical Peptide Amphiphiles” (J Med Chem, 2016)
